Laboratory results as given in ChEMBL document CHEMBL4706654, “Novel cyanothiouracil and cyanothiocytosine derivatives as concentration-dependent selective inhibitors of U87MG glioblastomas: Adenosine receptor binding and potent PDE4 inhibition” (Eur J Med Chem, 2021).
pIC50: −log10 of the molar value.

Key:
U-87 MG [1] = test: Antiproliferative activity against human U-87 MG cells assessed as cell viability at 50 uM measured after 24 to 48 hrs by MTT assay relative to control; format: functional, U-87MG ATCC; conditions: time 24-48 hrs, read-out: Activity
Outline: (§1)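 Cells seeded per well 24 h before treatment: HEK293 at 5.10^4, MCF7 at 4.10^4, U87MG at 10^5. Compounds were dissolved in DMSO (less than 1%) and diluted in DMEM, then incubated 24 and 48 h. Cells were washed with D-PBS and given MTT (from a 5 mg/mL stock) for 4 h, dissolved in DMSO, read at 540 nm. % viability = sample/control absorbance ×100. At least three independent experiments.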

[2] = Cytotoxicity against HEK293 cells assessed as cell viability at 100 uM measured after 24 to 48 hrs by MTT assay relative to control; format: cell-based; conditions: human, HEK293 cells, time 24-48 hrs, read-out: Activity; outline: as §1
U-87 MG [3] = test: Antiproliferative activity against human U-87 MG cells assessed as cell viability at 100 uM measured after 24 to 48 hrs by MTT assay relative to control; format: functional, U-87MG ATCC; conditions: time 24-48 hrs, read-out: Activity; outline: as §1
U-87 MG [4] = test: Antiproliferative activity against human U-87 MG cells assessed as reduction in cell viability measured after 24 to 48 hrs by MTT assay; format: functional, cell-based, U-87MG ATCC; outline: as §1
U-87 MG [5] = test: Antiproliferative activity against human U-87 MG cells assessed as cell viability at 5 uM measured after 24 to 48 hrs by MTT assay relative to control; format: functional, U-87MG ATCC; conditions: time 24-48 hrs, read-out: Activity; outline: as §1
U-87 MG [6] = test: Antiproliferative activity against human U-87 MG cells assessed as cell viability at 10 uM measured after 24 to 48 hrs by MTT assay relative to control; format: functional, U-87MG ATCC; conditions: time 24-48 hrs, read-out: Activity; outline: as §1
HEK293 = test: Cytotoxicity against HEK293 cells assessed as reduction in cell viability measured after 24 to 48 hrs by MTT assay; format: cell-based; conditions: Homo sapiens; outline: as §1

Row | Compound | pIC50 (U-87 MG [4]) | viability at 50 µM (U-87 MG [1]) | viability at 100 µM [2] | viability at 100 µM (U-87 MG [3]) | viability at 5 µM (U-87 MG [5]) | viability at 10 µM (U-87 MG [6]) | pIC50 (HEK293)
1 | COc1ccc(-c2nc(C)c(C(=O)CSc3nc(-c4ccccc4)c(C#N)c(=O)[nH]3)s2)cc1 | 4.24 | 72.5% | > 50% | 10.9% | 99% | 90.9% | –
2 | Cc1nc(-c2ccc(Cl)cc2)sc1C(=O)CSc1nc(-c2ccccc2)c(C#N)c(=O)[nH]1 | 4.56 | 41.6% | > 50% | 11.4% | 88.9% | 83.1% | –
3 | COc1ccc(-c2nc(SCC(=O)c3sc(-c4ccccc4)nc3C)[nH]c(=O)c2C#N)cc1 | 4.32 | 52.1% | – | 1.08% | 97.3% | 90.4% | 4.12
4 | Cc1nc(-c2ccc(Cl)cc2)sc1C(=O)CSc1nc(-c2ccc(Cl)c(Cl)c2)c(C#N)c(=O)[nH]1 | 4.08 | 93.9% | – | 36.5% | 101% | 97.1% | 4.33
5 | COc1cccc(-c2nc(SCC(=O)c3sc(-c4ccccc4)nc3C)[nH]c(=O)c2C#N)c1 | 4.22 | 80.3% | – | 21.8% | 99% | 90.2% | 4.04
6 | Cc1nc(-c2ccc(Cl)cc2)sc1C(=O)CSc1nc(-c2ccc(Cl)cc2)c(C#N)c(=O)[nH]1 | 4.28 | 60% | – | 12.8% | 99% | 98.4% | 4.12
7 | COc1cccc(-c2nc(SCC(=O)c3sc(-c4ccc(Cl)cc4)nc3C)[nH]c(=O)c2C#N)c1 | 4.39 | 47.6% | – | 8.54% | 96.6% | 89.7% | 4.11
8 | Cc1nc(-c2ccc(Cl)cc2)sc1C(=O)CSc1nc(-c2ccc3c(c2)OCO3)c(C#N)c(=O)[nH]1 | 4.26 | 68.3% | – | 9.91% | 101% | 95% | 4.09
9 | COc1ccc(-c2nc(C)c(C(=O)CSc3nc(-c4cccc(OC)c4)c(C#N)c(=O)[nH]3)s2)cc1 | 4.81 | 43.2% | – | 12.4% | 71.3% | 66.7% | 4.02
10 | Cc1nc(-c2ccccc2)sc1C(=O)CSc1nc(-c2ccccc2)c(C#N)c(=O)[nH]1 | 4.25 | 77.5% | – | 9.23% | 92.1% | 87.5% | 4.03

Further compounds by rising pIC50 (U-87 MG [4]), results first:

Row | pIC50 (U-87 MG [4]) | Compound | viability at 50 µM (U-87 MG [1]) | viability at 100 µM [2] | viability at 100 µM (U-87 MG [3]) | viability at 5 µM (U-87 MG [5]) | viability at 10 µM (U-87 MG [6]) | pIC50 (HEK293)
11 | 4.16 | COc1ccc(-c2nc(C)c(C(=O)CSc3nc(-c4ccc(Cl)c(Cl)c4)c(C#N)c(=O)[nH]3)s2)cc1 | 78.4% | – | 31.1% | 101% | 88.6% | 4.34
12 | 4.19 | Cc1nc(-c2ccccc2)sc1C(=O)CSc1nc(-c2ccc(Cl)c(Cl)c2)c(C#N)c(=O)[nH]1 | 75.3% | – | 24.4% | 98.6% | 92.5% | 4.07
13 | 4.34 | COc1ccc(-c2nc(C)c(C(=O)CSc3nc(-c4ccc(Cl)cc4)c(C#N)c(=O)[nH]3)s2)cc1 | 48% | – | 2.85% | 102% | 92.7% | 4.20
14 | 4.36 | Cc1nc(-c2ccccc2)sc1C(=O)CSc1nc(-c2ccc(Cl)cc2)c(C#N)c(=O)[nH]1 | 63.4% | > 50% | 22.5% | 90.9% | 85.2% | –
15 | 4.40 | Cc1nc(-c2ccc(Cl)cc2)sc1C(=O)CSc1nc(-c2cccc(Cl)c2)c(C#N)c(=O)[nH]1 | 52.6% | – | 12.5% | 80.2% | 95.2% | 4.52
